According to ChEMBL document CHEMBL1132488, “On the bioactive conformation of NAN-190 (1) and MP3022 (2), 5-HT(1A) receptor antagonists” (J Med Chem, 1999):

Legend:
Rattus norvegicus [1] = organism: Rattus norvegicus; experiment: Induction of behavioral syndrome(FT: forepaw treading) by the compound in reserpine pretreated rats at a dose of 4; FT mean score; format: functional
Procedure, shortened: (§1)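 Male Wistar rats (260–300 g) were given reserpine 1 mg/kg sc in saline 18 h before testing. Test compound was then given alone ip as a 1% Tween 80 suspension (2 mL/kg). FBP and FT were each scored 0–3 and summed (maximum 15). n=6 per group; mean ± SEM; Newman–Keuls test.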

Rattus norvegicus [2] = organism: Rattus norvegicus; experiment: Effective dose of the required to inhibit symptoms produced by 8-OH-DPAT; format: functional
Procedure, shortened: (§2)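 Reserpinized male Wistar rats (reserpine 1 mg/kg sc, 18 h before), groups of 6. Compound given ip in 1% Tween 80 60 min before 8-OH-DPAT 5 mg/kg sc. FBP/FT rated 0–3 at 3, 6, 9, 12 and 15 min after agonist, summed (max 15). Mean ± SEM; Newman–Keuls test; ED50 with range.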

Rattus norvegicus [3] = organism: Rattus norvegicus; experiment: Induction of behavioral syndrome(FBP: flat body posture) by the compound in reserpine pretreated rats at a dose of 16; FBP mean score; format: functional
Procedure, shortened: (§3)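 Male Wistar rats (260–300 g), groups of 6, given reserpine 1 mg/kg sc 18 h before test. Compounds given ip as 1% Tween 80 suspension. FBP and FT rated 0–3 in 45-s sessions every 3 min, starting 3 min after dosing. Score summed over 5 periods (max 15 per symptom). Mean ± SEM; Newman–Keuls test.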

Rattus norvegicus [4] = organism: Rattus norvegicus; experiment: Effect on 8-OH-DAPT- induced behavioral syndrome(FT: forepaw treading) by the compound in reserpine pretreated rats at a dose of 16; FT mean score; format: functional; procedure, shortened: as §2
Rattus norvegicus [5] = experiment: Effect on 8-OH-DPAT-Induced LLR(lower lip retraction) in rats at a dose of 4 mg/kg; LLR score; format: functional
Procedure, shortened: (§4)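 Male Wistar rats, groups of 6. Compound given ip in 1% Tween 80 45 min before 8-OH-DPAT 1 mg/kg sc. Lower incisor visibility scored 0/0.5/1 at 15, 30 and 45 min after agonist, summed (max 3). Mean ± SEM; Newman–Keuls test; ED50 with range.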

Rattus norvegicus [6] = organism: Rattus norvegicus; experiment: Induction of behavioral syndrome(FT: forepaw treading) by the compound in reserpine pretreated rats at a dose of 16; FT mean score; format: functional; procedure, shortened: as §1
Rattus norvegicus [7] = organism: Rattus norvegicus; experiment: Effect on 8-OH-DAPT- induced behavioral syndrome(FBP: flat body posture) by the compound in reserpine pretreated rats at a dose of 4; FBP mean score; format: functional; procedure, shortened: as §2
Rattus norvegicus [8] = organism: Rattus norvegicus; experiment: Induction of behavioral syndrome(FT: forepaw treading) by the compound in reserpine pretreated rats at a dose of 8; FT mean score; format: functional; procedure, shortened: as §1
Rattus norvegicus [9] = experiment: Effect on 8-OH-DPAT-Induced LLR(lower lip retraction) in rats at a dose of 16 mg/kg; LLR score; format: functional; procedure, shortened: as §4
Rattus norvegicus [10] = organism: Rattus norvegicus; experiment: Dose Inducing behavioral syndrome(FT: forepaw treading) by the compound in reserpine pretreated rats.; format: functional; procedure, shortened: as §3
Rattus norvegicus [11] = organism: Rattus norvegicus; experiment: Effect on 8-OH-DAPT- induced behavioral syndrome(FBP: flat body posture) by the compound in reserpine pretreated rats at a dose of 8; FBP mean score; format: functional; procedure, shortened: as §2
Rattus norvegicus [12] = experiment: Induction of LLR(lower lip retraction) by the compound in rats at a dose of 4 mg/kg; LLR score; format: functional
Procedure, shortened: (§5)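 Male Wistar rats, groups of 6, given compound alone ip as 1% Tween 80 suspension. Lower incisor visibility scored 0/0.5/1 at 15, 30 and 45 min after dosing, summed (max 3 per rat). Mean ± SEM versus vehicle, Newman–Keuls test; ED50 with range.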

Rattus norvegicus [13] = experiment: Induction of LLR(lower lip retraction) by the compound in rats at a dose of 8 mg/kg; LLR score; format: functional; procedure, shortened: as §5
Rattus norvegicus [14] = experiment: Induction of LLR(lower lip retraction) by the compound in rats at a dose of 16 mg/kg; LLR score; format: functional; procedure, shortened: as §5
Rattus norvegicus [15] = organism: Rattus norvegicus; experiment: Induction of behavioral syndrome(FBP: flat body posture) by the compound in reserpine pretreated rats at a dose of 4; FBP mean score; format: functional; procedure, shortened: as §1
Rattus norvegicus [16] = organism: Rattus norvegicus; experiment: Induction of behavioral syndrome(FBP: flat body posture) by the compound in reserpine pretreated rats at a dose of 8; FBP mean score; format: functional; procedure, shortened: as §1
Rattus norvegicus [17] = experiment: Effect on 8-OH-DPAT-Induced LLR(lower lip retraction) in rats at a dose of 8 mg/kg; LLR score; format: functional; procedure, shortened: as §4
Rattus norvegicus [18] = organism: Rattus norvegicus; experiment: Effect on 8-OH-DAPT- induced behavioral syndrome(FT: forepaw treading) by the compound in reserpine pretreated rats at a dose of 4; FT mean score; format: functional; procedure, shortened: as §2
Rattus norvegicus [19] = organism: Rattus norvegicus; experiment: Effect on 8-OH-DAPT- induced behavioral syndrome(FBP: flat body posture) by the compound in reserpine pretreated rats at a dose of 16; FBP mean score; format: functional; procedure, shortened: as §2
Rattus norvegicus [20] = organism: Rattus norvegicus; experiment: Effect on 8-OH-DAPT- induced behavioral syndrome(FT: forepaw treading) by the compound in reserpine pretreated rats at a dose of 8; FT mean score; format: functional; procedure, shortened: as §2
Rattus norvegicus [21] = organism: Rattus norvegicus; experiment: Dose Inducing behavioral syndrome(FBP: flat body posture) by the compound in reserpine pretreated rats; format: functional; procedure, shortened: as §3
[22] = target: T1, 5-hydroxytryptamine receptor 1A (Rattus norvegicus, UniProt P19327); experiment: Ability to displace [3H]8-OH-DPAT from 5-hydroxytryptamine 1A receptor
T1 sequence (P19327 whole entry): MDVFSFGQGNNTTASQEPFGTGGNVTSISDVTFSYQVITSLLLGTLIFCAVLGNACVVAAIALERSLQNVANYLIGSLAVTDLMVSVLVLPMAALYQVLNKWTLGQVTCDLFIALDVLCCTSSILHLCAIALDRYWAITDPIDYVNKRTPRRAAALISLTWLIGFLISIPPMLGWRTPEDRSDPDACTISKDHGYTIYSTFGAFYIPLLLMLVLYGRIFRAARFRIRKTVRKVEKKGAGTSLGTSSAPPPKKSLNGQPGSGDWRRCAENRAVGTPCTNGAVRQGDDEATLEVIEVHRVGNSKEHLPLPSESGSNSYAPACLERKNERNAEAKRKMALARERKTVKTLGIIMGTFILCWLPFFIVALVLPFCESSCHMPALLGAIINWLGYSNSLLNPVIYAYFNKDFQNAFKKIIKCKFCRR
Procedure, shortened: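 Rat hippocampal membranes, [3H]8-OH-DPAT radioligand. Ki from at least three competition experiments, each with 10–14 drug concentrations run in triplicate. Ki calculated with the Cheng–Prusoff equation.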

Rattus norvegicus [23] = organism: Rattus norvegicus; experiment: Induction of behavioral syndrome(FBP: flat body posture) by the compound in reserpine pretreated rats at a dose of 8; format: functional; procedure, shortened: as §1
Rattus norvegicus [24] = organism: Rattus norvegicus; experiment: Dose Inducing behavioral syndrome(FT: forepaw treading) by the compound in reserpine pretreated rats; format: functional; procedure, shortened: as §3
Rattus norvegicus [25] = organism: Rattus norvegicus; experiment: Effective dose required to induce LLR(lower lip retraction); format: functional; procedure, shortened: as §5
Rattus norvegicus [26] = organism: Rattus norvegicus; experiment: Effect on 8-OH-DAPT- induced behavioral syndrome(FT: forepaw treading) by the compound in reserpine pretreated rats at a dose of 16; format: functional; procedure, shortened: as §2

Structure (SMILES) | FT mean score (Rattus norvegicus [1]) | FBP mean score (Rattus norvegicus [3]) | FT mean score (Rattus norvegicus [6]) | FBP mean score (Rattus norvegicus [7]) | FT mean score (Rattus norvegicus [8]) | FBP mean score (Rattus norvegicus [11]) | LLR score (Rattus norvegicus [12]) | LLR score (Rattus norvegicus [13]) | LLR score (Rattus norvegicus [14]) | FBP mean score (Rattus norvegicus [15]) | FT mean score (Rattus norvegicus [18]) | FBP mean score (Rattus norvegicus [19]) | FT mean score (Rattus norvegicus [20]) | ED50 (Rattus norvegicus [21]) [mg/kg] | Ki [22] [nM] | further results
COc1ccccc1N1CCN(CCCn2nnc3ccccc32)CC1 | 0.2 | 0.1 | 0.1 | 11.5 | 0.2 | 8 | 0 | 0.1 | 0.6 | 0.2 | 5.8 | 6.1 | 3.7 | 10.5 | – | ED50 (Rattus norvegicus [2]): 6.5 mg/kg; FT mean score (Rattus norvegicus [4]): 2.6; LLR score (Rattus norvegicus [5]): 1.1; LLR score (Rattus norvegicus [9]): 0.9; ED50 (Rattus norvegicus [10]): 5.2 mg/kg; FBP mean score (Rattus norvegicus [16]): 0.2; LLR score (Rattus norvegicus [17]): 0.7
O=C1[C@H]2CCCC[C@H]2C(=O)N1C1CCC(N2CCc3ccccc3C2)CC1 (stereo partly specified) | – | – | – | – | – | – | – | – | – | – | – | – | – | – | 1600 | –
COc1ccccc1N1CCN(C2CCCC(n3nnc4ccccc43)C2)CC1 (stereo unspecified) | 0.1 | 1 | 0.1 | 12.5 | 0.3 | 7 | 0.9 | 1.3 | 1.6 | 0.6 | 9.6 | 6.2 | 3.5 | 11 | 47 | FBP mean score (Rattus norvegicus [23]): 0.5; ED50 (Rattus norvegicus [24]): 7 mg/kg; ED50 (Rattus norvegicus [25]): 8 mg/kg; FT mean score (Rattus norvegicus [26]): 0.8
